Experimental data as given in ChEMBL document CHEMBL1126771, “Application of a conformationally restricted Phe-Leu dipeptide mimetic to the design of a combined inhibitor of angiotensin I-converting enzyme and neutral endopeptidase 24.11” (J Med Chem, 1993).

How the values were obtained:
[1] = target: T1, Angiotensin-converting enzyme (Oryctolagus cuniculus, UniProt P12822); assay: Binding affinity of compound against rabbit lung angiotensin I-converting enzyme (ACE) was determined
T1 sequence (P12822 whole entry): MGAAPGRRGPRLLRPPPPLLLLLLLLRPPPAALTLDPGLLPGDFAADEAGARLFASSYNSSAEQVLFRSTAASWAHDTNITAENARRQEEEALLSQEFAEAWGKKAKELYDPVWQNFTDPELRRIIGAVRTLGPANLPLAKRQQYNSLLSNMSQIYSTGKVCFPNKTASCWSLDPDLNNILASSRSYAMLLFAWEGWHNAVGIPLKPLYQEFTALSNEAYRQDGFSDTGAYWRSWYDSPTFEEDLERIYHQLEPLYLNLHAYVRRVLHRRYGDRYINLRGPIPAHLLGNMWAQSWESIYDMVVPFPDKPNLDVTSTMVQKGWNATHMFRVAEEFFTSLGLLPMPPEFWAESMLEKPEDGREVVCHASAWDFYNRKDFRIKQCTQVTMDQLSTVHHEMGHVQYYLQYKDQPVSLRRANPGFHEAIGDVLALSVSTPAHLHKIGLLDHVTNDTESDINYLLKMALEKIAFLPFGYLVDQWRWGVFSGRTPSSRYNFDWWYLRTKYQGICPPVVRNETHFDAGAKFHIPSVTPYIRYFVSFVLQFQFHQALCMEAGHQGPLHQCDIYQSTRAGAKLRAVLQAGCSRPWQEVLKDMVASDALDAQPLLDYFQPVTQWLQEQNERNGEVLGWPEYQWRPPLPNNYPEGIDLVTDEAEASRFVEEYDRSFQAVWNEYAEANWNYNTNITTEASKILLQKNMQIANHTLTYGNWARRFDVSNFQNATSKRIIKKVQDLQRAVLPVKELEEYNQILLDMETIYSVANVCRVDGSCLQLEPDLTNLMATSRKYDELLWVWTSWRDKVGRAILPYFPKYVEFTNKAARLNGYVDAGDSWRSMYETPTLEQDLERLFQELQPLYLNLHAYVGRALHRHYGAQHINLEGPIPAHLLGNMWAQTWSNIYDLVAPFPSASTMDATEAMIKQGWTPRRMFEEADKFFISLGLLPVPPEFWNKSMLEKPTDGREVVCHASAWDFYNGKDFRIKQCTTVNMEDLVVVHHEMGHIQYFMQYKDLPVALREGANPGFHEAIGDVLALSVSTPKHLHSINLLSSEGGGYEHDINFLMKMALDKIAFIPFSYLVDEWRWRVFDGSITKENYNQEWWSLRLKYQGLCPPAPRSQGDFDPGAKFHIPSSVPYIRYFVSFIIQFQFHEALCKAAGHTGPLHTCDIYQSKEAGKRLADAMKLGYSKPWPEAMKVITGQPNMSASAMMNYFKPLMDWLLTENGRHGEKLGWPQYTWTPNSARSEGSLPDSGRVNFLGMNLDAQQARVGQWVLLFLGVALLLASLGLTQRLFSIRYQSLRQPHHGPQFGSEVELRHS
Summary of the method: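 Rabbit lung ACE. Spectrophotometric assay with recrystallized (furylacryloyl)phenylalanyl-glycylglycine as substrate; colored contaminants removed beforehand. Thiol content of inhibitor solutions checked with Ellman's reagent just before testing.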

Neprilysin = target: T2, Neprilysin (Rattus norvegicus, UniProt P07861); assay: Binding affinity of compound against rat kidney neutral endopeptidase (NEP) was determined
T2 sequence (P07861 whole entry): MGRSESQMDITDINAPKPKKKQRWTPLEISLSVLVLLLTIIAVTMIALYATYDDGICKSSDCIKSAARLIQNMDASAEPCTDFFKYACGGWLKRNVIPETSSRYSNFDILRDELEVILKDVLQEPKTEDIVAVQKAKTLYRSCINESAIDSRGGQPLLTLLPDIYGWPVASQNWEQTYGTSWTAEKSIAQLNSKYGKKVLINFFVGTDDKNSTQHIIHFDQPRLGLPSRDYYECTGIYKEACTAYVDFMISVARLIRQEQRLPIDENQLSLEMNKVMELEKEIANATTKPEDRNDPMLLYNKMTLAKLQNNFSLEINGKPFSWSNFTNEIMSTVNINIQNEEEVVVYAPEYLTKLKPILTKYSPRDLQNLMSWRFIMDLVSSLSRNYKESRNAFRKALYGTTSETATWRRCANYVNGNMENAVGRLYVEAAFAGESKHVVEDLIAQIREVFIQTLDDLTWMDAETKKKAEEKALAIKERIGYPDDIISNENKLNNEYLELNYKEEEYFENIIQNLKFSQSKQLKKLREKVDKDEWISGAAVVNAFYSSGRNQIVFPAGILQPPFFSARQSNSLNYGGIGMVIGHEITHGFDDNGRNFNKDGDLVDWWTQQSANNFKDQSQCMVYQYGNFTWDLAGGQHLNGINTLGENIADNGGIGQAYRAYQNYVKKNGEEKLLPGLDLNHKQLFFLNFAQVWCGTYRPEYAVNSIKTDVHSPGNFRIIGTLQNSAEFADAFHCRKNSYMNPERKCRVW
Summary of the method: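 Rat kidney NEP. Fluorogenic assay using dansyl-D-Ala-Gly-(p-nitro)Phe-Gly-OH as substrate. Inhibitor solutions assayed for thiol content with Ellman's reagent immediately prior to testing.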

Row | Ki [1] | Ki (Neprilysin) | Compound
1 | > 7 nM | 45 nM | O=C(O)[C@H]1CCCC2c3ccccc3C[C@@H](CS)C(=O)N21 (stereo in doubt; 4)
2 | 0.11 nM | 0.08 nM | O=C(NC1Cc2ccccc2C2CCC[C@H](C(=O)O)N2C1=O)C(S)Cc1ccccc1 (stereo in doubt)
3 | 0.004 nM | > 10000 nM | O=C(O)[C@H](CCc1ccccc1)N[C@@H]1Cc2ccccc2C2CCC[C@H](C(=O)O)N2C1=O (some centres not stated)
4 | 2 nM | 5 nM | O=C(CS)N[C@@H]1Cc2ccccc2C2CCC[C@H](C(=O)O)N2C1=O (some centres not stated)
5 | 2 nM | > 300 nM | O=C(O)[C@H]1CCCC2c3ccccc3C[C@@H](CS)C(=O)N21 (stereo in doubt; 3)
6 | 4.5 nM | 0.07 nM | O=C(NC1Cc2ccccc2C2CCC[C@H](C(=O)O)N2C1=O)C(S)Cc1ccccc1 (stereo in doubt; 11b)
